According to paper PMC3841656 (Pharmaceutical Research, 2013):

Legend:
Format in all cases: physicochemical
[1] = Solubility in PEG400 under dry conditions; details: two tailed t-test, ambient vs dry
[2] = Equilibrium solubility in soybean oil; details: 37°C, HPLC
How it was run: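 The drug was added in excess to triplicate sealed glass vials of soybean oil (2 g, later 1 g), vortexed and incubated at 37°C. Samples were taken at 24, 48 and 72 h or longer after centrifugation at 37°C, 2,800 g for 30 min. Supernatant (20–30 mg) was diluted in 66% v/v chloroform/methanol and quantified by C18 RP-HPLC-UV against a standard curve. Equilibrium was taken when consecutive 24-h points differed <10%; mean ± SD, n ≥ 3.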

[3] = Equilibrium solubility in PEG400, ambient conditions; details: PEG400, 37°C, ambient milieu (0.32% w/w water)
How it was run: (§1)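 Excess drug was added to triplicate sealed glass vials of excipient (2 g, later 1 g) and held at 37°C with periodic vortexing. Vials were centrifuged at 37°C, 2,800 g for 30 min and sampled at 24, 48 and 72 h or longer. Supernatant (20–30 mg) was diluted in 7% v/v chloroform/methanol and analysed by C18 RP-HPLC-UV. Equilibrium was taken when consecutive 24-h samples differed <10%; mean ± SD, n ≥ 3.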

[4] = Equilibrium solubility in polysorbate 80; details: polysorbate 80, 37°C, HPLC
How it was run: as §1

Structure (SMILES): COc1ccc2c(c1)c(CC(=O)O)c(C)n2C(=O)c1ccc(Cl)cc1 [Indomethacin]
- difference in PEG400 solubility between ambient and dry conditions [1]: no significant difference

Structure (SMILES): N[C@@H](Cc1cc(I)c(Oc2cc(I)c(O)c(I)c2)c(I)c1)C(=O)O [Levothyroxine]
- equilibrium solubility in SBO [2]: less than the limit of detection

Structure (SMILES): CCOc1nc2cccc(C(=O)O)c2n1Cc1ccc(-c2ccccc2-c2nnn[nH]2)cc1 [Candesartan]
- equilibrium solubility in PEG400 [3]: 13.8 ± 1.5 mg/g
- equilibrium solubility in SBO [2]: less than the limit of detection

Structure (SMILES): CC(C)(Oc1ccc(CCNC(=O)c2ccc(Cl)cc2)cc1)C(=O)O [Bezafibrate]
- equilibrium solubility in SBO [2]: less than the limit of detection

Structure (SMILES): CC(C)(C)NC(=O)[C@@H]1C[C@@H]2CCCC[C@@H]2CN1C[C@@H](O)[C@H](Cc1ccccc1)NC(=O)[C@H](CC(N)=O)NC(=O)c1ccc2ccccc2n1 [Saquinavir]
- equilibrium solubility in PEG400 [3]: high solubility

Structure (SMILES): C#C[C@]1(O)CC[C@H]2[C@@H]3CCc4cc(O)ccc4[C@H]3CC[C@@]21C [Ethinylestradiol]
- equilibrium solubility in PEG400 [3]: high solubility
- equilibrium solubility in PS80 [4]: high solubility

Structure (SMILES): COc1ccc(Cl)cc1C(=O)NCCc1ccc(S(=O)(=O)NC(=O)NC2CCCCC2)cc1 [Glibenclamide]
- equilibrium solubility in SBO [2]: less than the limit of detection
